Data reported in ChEMBL document CHEMBL2034896, “Terpenoids from Chloranthus serratus and their anti-inflammatory activities” (J Nat Prod, 2012).

test system: RAW264.7; assay: Antiinflammatory activity in mouse RAW264.7 cells assessed as inhibition of LPS-stimulated nitric oxide production pretreated for 2 hrs before LPS challenge measured after 18 hrs by Griess method; type: functional, cell-based
Method in brief: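 Murine RAW264.7 macrophages are stimulated with LPS, and NO released into the medium is measured. The read-out is an IC50.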

| Compound | IC50 |
| --- | --- |
| CCO[C@]12OC(=O)C(C)=C1C1=C3[C@@](C)(C2=O)[C@@H]2C[C@@H]2[C@@]3(O)C[C@@H]2[C@]13OC(=O)C1=C3C[C@H]3[C@](O)(COC(=O)/C(C)=C/COC(=O)CCC(=O)OC1)[C@H]1C[C@H]1[C@]23C | > 10 µM |
| CC1=C2C3=C4C(=C[C@@H]5[C@]36OC(=O)C3=C6C[C@H]6[C@](O)(COC(=O)/C(C)=C/COC(=O)CCC(=O)OC3)[C@H]3C[C@H]3[C@]56C)[C@H]3C[C@H]3[C@]4(C)[C@@H](O)[C@@]2(O)OC1=O | 0.22 µM |
| C=C1CC[C@H]2C(C)(C)[C@@H](O)CC[C@]2(C)[C@H]1C/C=C(\C)C=O | > 10 µM |
| C=C1C[C@@H](O)[C@H]2C(C)(C)[C@@H](O)CC[C@]2(C)[C@H]1C/C=C(\C)C=O | > 10 µM |
| CC1=C2C[C@@H]3[C@](C)(CCC[C@]3(C)O)C[C@@H]2OC1=O | > 10 µM |
| CC1=C2C[C@@H]3[C@](C)(CCC[C@]3(C)O)C[C@]2(O)OC1=O | > 10 µM |
| C=C1CC[C@@H]2[C@](C)(O)C[C@@]3(O)OC(=O)C(C)=C3[C@@]2(O)C1 | > 10 µM |
| C[C@@H]1C[C@H]2[C@@H]3CCC4=CC(=O)C=C[C@]4(C)[C@@]3(F)[C@@H](O)C[C@]2(C)[C@@]1(O)C(=O)CO [DEXAMETHASONE] | 0.47 µM |
| COC(=O)/C(C)=C1\C(=O)[C@H](O)[C@]2(C)C3=C(C[C@@H]4[C@]5(OC(=O)C6=C5C[C@H]5[C@](O)(COC(=O)/C(C)=C/COC(=O)CCC(=O)OC6)[C@H]6C[C@H]6[C@]45C)[C@H]31)[C@H]1C[C@H]12 [SHIZUKAOL B] | 0.15 µM |
| COC(=O)/C(C)=C1/C(=O)[C@H](O)[C@]2(C)C3=C1[C@]14OC(=O)C(COC(C)=O)=C1C[C@H]1C[C@H]5C[C@H]5[C@]1(C)[C@@H]4C[C@]3(O)[C@H]1C[C@H]12 [SHIZUKAOL D] | 7.22 µM |
